Legend:
[1] = molecular target: Platelet-derived growth factor receptor (Homo sapiens, UniProt P09619+P16234); experiment: Antitumor activity measured by the inhibition of platelet-derived growth factor receptor autophosphorylation in intact Swiss 3T3 cells; assay type: cell-based
Outline: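 Quiescent Swiss 3T3 fibroblasts moved to serum-free DMEM and exposed to compound in DMSO (final 1%) for 2 h. They were then stimulated with 100 ng/mL human recombinant PDGF-BB for 10 min at room temperature and lysed. Autophosphorylation was read by immunoblotting. Four to eight concentrations were tested across 2 orders of magnitude, and IC50 came from curve fitting over three independent experiments.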

[2] = molecular target: Fibroblast growth factor receptor 1 (Homo sapiens, UniProt P11362); experiment: Inhibition of Fibroblast growth factor receptor 1 autophosphorylation in PAE cells; assay type: cell-based, Sus scrofa
[3] = molecular target: Epidermal growth factor receptor (Homo sapiens, UniProt P00533); experiment: Inhibition of Epidermal growth factor receptor autophosphorylation in A431 cells; assay type: cell-based, A-431
Outline: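 A431 cells, starved overnight in serum-free medium, were exposed to compound for 2 h and then stimulated with 100 ng/mL EGF for 10 min. Cells were extracted in lysis buffer (Hepes pH 7.5, 1% Triton), and EGFR tyrosine autophosphorylation was read by immunoblotting.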

[4] = molecular target: T1, Platelet-derived growth factor receptor beta (Homo sapiens, UniProt P09619); experiment: Inhibition of Platelet-derived growth factor receptor beta autophosphorylation in PAE cells; assay type: cell-based, Sus scrofa
Outline: (§1)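 Porcine aortic endothelial cells expressing human PDGF α- or β-receptor were used. Receptor autophosphorylation in the intact cells was read by immunoblotting.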

[5] = Inhibition of Protein kinase C isoforms epsilon and iota in vitro phosphorylation
Outline: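 RGS-His6-tagged PKC isoforms were expressed transiently in COS-7 cells and purified from lysate on Ni-NTA, with imidazole elution. Reactions ran 10 min at 30 °C, and phosphocellulose-bound radioactivity was counted.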

[6] = molecular target: T1, Platelet-derived growth factor receptor beta; experiment: Inhibition of Platelet-derived growth factor receptor beta kinase activity in Sf9-expressed GST-fusion protein
Outline: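 A constitutively active GST fusion of the PDGFβ-receptor cytoplasmic domain was expressed in Sf9 cells. The isolated fusion protein was tested in an in vitro autophosphorylation assay at 10 µM ATP.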

[7] = molecular target: T2, Protein kinase C epsilon type (Homo sapiens, UniProt Q02156); experiment: Inhibition of His-tagged Protein kinase C epsilon over-expressed in COS7 cells; assay type: cell-based, COS-7
T2 sequence (Q02156 whole entry): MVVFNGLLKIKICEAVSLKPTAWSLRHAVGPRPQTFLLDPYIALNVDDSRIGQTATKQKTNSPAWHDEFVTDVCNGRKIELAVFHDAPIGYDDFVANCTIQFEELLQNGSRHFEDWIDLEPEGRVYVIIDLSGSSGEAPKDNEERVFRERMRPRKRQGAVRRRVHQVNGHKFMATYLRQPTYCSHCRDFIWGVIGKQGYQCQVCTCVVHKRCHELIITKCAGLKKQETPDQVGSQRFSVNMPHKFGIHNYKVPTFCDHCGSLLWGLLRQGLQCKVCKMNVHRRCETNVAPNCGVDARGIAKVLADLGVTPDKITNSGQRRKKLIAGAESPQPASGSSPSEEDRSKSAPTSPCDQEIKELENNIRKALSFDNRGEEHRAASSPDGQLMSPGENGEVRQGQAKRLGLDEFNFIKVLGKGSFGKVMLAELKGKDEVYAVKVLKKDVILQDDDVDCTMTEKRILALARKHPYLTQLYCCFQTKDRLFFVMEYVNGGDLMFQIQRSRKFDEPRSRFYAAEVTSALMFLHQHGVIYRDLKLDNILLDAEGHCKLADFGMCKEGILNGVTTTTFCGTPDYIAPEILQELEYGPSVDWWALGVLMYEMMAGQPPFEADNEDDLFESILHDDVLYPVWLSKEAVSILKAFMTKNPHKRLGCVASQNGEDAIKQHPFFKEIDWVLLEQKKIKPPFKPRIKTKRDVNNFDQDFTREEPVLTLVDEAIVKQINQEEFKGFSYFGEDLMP
Outline: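 RGS-His6-tagged PKC was transiently expressed in COS-7 cells, purified on Ni-NTA agarose and eluted with 500 mM imidazole. Reactions ran 10 min at 30 °C; phosphocellulose binding and scintillation counting gave the read-out.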

[8] = molecular target: T3, Beta-adrenergic receptor kinase 1 (Homo sapiens, UniProt P25098); experiment: Inhibition of G-protein coupled receptor kinase 2 (GRK2) in vitro phosphorylation
T3 sequence (P25098 whole entry): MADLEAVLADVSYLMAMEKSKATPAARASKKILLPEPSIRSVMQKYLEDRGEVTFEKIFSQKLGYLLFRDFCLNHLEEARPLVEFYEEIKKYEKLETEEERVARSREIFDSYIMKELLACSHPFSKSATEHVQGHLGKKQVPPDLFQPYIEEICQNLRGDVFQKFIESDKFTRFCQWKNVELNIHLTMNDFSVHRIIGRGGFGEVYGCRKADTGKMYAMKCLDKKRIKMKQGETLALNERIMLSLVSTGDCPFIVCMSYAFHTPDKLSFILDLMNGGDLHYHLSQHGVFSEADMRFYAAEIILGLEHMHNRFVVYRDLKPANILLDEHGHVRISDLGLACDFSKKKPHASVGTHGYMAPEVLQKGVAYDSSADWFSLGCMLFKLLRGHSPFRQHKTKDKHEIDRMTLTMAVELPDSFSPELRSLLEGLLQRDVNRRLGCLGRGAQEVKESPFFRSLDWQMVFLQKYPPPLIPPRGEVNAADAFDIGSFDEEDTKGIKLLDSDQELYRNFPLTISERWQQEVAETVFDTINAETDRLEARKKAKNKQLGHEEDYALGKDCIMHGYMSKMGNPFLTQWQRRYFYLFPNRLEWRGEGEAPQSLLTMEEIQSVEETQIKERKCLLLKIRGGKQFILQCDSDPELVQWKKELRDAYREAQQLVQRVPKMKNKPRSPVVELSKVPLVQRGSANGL
Outline: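 GRK2 was assayed in vitro using lysates of GRK2-overexpressing 293 cells as the kinase source. Rhodopsin purified from bovine rod outer segments served as substrate.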

[9] = molecular target: Platelet-derived growth factor receptor alpha (Homo sapiens, UniProt P16234); experiment: Inhibition of Platelet-derived growth factor receptor alpha autophosphorylation in PAE cells; assay type: cell-based, Sus scrofa; outline: as §1
[10] = molecular target: T1, Platelet-derived growth factor receptor beta; experiment: Inhibition of purified Platelet-derived growth factor receptor beta kinase activity
Outline: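 PDGFβ-receptor kinase was purified from membranes of a receptor-overexpressing cell line. Inhibition was tested in an in vitro autophosphorylation assay at 10 µM ATP.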

[11] = molecular target: Proto-oncogene tyrosine-protein kinase Src (Homo sapiens, UniProt P12931); experiment: Inhibition of Src protein tyrosine kinase
Outline: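 Src-dependent tyrosine phosphorylation was measured in intact src-transformed NIH3T3 fibroblasts, with immunoblot read-out.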

T1 sequence (P09619 whole entry): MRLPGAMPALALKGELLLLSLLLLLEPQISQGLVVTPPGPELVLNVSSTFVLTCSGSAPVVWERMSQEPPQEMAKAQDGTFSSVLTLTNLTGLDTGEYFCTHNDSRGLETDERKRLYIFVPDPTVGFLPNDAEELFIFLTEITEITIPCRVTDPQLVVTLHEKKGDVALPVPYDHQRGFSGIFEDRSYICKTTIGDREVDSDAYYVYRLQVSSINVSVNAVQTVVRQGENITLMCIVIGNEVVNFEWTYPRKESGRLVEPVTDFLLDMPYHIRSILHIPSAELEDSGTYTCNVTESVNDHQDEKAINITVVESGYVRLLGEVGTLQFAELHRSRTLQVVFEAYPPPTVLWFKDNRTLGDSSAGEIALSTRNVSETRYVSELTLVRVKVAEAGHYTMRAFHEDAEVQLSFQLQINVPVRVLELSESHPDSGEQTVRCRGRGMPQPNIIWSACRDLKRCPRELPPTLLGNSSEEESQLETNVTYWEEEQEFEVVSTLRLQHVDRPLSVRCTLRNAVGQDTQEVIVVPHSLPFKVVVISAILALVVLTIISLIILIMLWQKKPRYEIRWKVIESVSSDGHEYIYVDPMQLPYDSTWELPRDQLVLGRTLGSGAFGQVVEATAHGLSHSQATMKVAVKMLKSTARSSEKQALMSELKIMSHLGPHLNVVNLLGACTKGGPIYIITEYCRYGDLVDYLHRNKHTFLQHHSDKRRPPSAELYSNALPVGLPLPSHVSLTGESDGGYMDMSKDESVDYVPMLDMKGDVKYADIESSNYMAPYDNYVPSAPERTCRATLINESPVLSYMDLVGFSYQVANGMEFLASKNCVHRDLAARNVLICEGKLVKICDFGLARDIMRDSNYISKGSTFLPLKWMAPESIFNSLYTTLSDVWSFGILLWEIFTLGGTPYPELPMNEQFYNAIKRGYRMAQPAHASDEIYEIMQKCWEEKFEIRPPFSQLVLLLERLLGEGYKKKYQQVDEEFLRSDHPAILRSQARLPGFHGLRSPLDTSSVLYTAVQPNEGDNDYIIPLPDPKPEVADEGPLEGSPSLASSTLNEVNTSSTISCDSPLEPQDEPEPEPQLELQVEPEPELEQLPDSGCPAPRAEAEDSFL
Proto-oncogene tyrosine-protein kinase Src, sequence (P12931 2-536 limits assumed): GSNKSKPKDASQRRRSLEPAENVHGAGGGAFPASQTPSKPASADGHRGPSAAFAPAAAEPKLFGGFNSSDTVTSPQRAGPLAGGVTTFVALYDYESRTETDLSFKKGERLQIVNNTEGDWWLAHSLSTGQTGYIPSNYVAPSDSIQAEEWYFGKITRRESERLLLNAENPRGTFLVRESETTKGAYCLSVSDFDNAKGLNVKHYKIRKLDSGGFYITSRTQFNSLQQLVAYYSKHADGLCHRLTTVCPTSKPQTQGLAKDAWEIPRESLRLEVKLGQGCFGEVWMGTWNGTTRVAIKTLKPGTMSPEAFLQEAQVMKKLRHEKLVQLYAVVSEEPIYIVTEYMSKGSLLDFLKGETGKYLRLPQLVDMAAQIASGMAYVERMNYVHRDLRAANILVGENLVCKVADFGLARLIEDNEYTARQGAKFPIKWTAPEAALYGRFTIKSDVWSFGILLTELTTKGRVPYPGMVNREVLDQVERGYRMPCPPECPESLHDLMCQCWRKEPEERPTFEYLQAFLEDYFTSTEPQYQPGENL
Fibroblast growth factor receptor 1, sequence (P11362 whole entry): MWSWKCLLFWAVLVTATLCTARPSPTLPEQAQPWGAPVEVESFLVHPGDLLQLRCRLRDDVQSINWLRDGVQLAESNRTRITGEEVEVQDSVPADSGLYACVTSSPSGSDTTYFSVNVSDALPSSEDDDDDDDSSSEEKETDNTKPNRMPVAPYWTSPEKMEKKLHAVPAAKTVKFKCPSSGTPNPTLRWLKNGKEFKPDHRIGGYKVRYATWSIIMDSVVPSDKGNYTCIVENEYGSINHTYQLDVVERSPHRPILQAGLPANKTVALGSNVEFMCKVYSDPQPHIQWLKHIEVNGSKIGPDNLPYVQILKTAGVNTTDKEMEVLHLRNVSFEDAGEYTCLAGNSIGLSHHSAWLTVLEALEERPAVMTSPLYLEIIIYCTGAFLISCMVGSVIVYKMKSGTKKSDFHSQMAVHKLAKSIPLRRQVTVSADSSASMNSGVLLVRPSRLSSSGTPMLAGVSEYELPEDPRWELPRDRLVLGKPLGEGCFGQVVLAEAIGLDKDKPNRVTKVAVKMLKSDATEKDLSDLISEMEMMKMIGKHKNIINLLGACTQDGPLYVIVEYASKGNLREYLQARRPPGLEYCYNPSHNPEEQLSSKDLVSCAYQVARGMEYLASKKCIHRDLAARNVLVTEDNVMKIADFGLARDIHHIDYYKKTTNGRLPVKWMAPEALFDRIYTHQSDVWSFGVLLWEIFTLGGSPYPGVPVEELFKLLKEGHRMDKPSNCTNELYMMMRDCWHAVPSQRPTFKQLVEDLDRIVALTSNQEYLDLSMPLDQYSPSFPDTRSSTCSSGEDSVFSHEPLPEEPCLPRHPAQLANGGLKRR
Platelet-derived growth factor receptor alpha, sequence (P16234 whole entry): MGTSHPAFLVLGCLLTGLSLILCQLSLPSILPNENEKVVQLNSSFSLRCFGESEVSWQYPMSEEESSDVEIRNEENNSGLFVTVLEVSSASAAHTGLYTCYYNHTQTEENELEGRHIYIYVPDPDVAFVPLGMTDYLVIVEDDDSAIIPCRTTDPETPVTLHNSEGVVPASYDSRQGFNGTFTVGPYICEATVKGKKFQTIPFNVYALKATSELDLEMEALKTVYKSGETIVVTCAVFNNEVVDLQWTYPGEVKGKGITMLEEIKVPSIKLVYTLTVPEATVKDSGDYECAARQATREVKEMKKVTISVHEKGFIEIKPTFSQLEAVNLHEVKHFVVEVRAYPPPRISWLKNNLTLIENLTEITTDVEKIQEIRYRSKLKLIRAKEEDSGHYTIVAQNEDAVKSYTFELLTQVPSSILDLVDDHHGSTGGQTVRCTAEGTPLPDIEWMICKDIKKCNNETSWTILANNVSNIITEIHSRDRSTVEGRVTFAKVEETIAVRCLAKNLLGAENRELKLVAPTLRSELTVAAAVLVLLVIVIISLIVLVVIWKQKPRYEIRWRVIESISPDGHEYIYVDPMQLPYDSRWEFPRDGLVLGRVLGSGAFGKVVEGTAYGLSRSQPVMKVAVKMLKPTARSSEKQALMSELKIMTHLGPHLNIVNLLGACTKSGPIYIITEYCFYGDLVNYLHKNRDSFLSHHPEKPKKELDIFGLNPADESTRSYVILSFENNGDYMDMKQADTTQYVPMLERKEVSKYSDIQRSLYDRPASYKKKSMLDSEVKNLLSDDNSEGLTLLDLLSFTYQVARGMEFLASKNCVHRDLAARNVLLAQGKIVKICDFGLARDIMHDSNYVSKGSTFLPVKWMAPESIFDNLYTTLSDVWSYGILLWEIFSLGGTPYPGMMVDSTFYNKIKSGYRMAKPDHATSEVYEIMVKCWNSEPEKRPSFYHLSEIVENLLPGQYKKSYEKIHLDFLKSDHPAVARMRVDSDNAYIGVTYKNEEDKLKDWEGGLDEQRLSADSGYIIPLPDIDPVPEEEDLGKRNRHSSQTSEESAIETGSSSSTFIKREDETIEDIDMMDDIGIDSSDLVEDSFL
Epidermal growth factor receptor, sequence (P00533 whole entry): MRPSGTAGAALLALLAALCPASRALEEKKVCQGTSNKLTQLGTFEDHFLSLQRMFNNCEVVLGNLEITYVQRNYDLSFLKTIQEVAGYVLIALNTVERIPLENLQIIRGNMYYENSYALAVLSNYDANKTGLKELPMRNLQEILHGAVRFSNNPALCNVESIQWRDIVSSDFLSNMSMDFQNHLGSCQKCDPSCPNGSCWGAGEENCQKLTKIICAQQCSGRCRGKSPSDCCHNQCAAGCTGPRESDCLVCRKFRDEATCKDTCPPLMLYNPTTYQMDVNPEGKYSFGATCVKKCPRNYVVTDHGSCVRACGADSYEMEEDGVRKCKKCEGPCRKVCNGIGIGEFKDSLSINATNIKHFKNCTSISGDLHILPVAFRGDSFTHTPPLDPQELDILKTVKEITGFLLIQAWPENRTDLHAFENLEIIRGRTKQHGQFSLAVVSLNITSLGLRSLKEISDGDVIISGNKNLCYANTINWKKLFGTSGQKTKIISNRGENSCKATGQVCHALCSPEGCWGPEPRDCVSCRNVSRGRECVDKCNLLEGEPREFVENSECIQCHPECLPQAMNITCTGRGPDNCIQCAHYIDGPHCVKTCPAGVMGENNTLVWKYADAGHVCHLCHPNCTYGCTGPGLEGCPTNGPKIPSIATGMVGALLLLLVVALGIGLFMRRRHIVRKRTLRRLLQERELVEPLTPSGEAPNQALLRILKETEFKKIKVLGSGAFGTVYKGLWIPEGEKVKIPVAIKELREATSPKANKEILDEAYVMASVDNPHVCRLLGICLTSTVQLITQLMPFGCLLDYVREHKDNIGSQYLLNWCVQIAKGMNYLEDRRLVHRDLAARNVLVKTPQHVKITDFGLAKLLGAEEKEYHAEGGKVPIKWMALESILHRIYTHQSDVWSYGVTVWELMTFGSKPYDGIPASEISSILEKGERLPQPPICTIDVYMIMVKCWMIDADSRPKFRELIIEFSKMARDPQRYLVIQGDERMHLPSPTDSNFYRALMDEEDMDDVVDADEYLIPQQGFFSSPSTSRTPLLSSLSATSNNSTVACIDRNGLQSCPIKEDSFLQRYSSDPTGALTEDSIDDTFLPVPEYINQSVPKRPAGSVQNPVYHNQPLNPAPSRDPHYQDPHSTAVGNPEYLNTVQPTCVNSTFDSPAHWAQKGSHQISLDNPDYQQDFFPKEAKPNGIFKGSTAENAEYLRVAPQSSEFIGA

| Structure (SMILES) | IC50 [1] | further results |
| --- | --- | --- |
| COc1cccc(CC(=O)Oc2ccc3[nH]c(C(=O)c4cc5ccccc5[nH]4)cc3c2)c1 | 1000 nM | – |
| COc1ccc2[nH]c(C(=O)c3cc4ccccc4o3)cc2c1 | 4000 nM | – |
| O=C(c1cc2ccccc2[nH]1)c1cc2cc(OC(=O)C3CCC3)ccc2[nH]1 | 9100 nM | – |
| CN(C)CC(=O)Oc1ccc2[nH]c(C(=O)c3cc4ccccc4[nH]3)cc2c1 | 100 nM | IC50 [2]: > 10 µM; IC50 [3]: > 30 µM; IC50 [4]: 100 nM; IC50 [5]: 15.1 µM; IC50 [6]: 1300 nM; IC50 [7]: 30 µM; IC50 [8]: > 100 µM; IC50 [9]: 100 nM; IC50 [10]: 100 nM; IC50 [11]: > 30 µM |
| O=C(c1cc2ccccc2[nH]1)c1cc2cc(OCC3CCCCC3)ccc2[nH]1 | > 30000 nM | – |
| CCCC(=O)Oc1ccc2[nH]c(C(=O)c3cc4ccccc4[nH]3)cc2c1 | 1100 nM | – |
| O=C(c1cc2ccccc2[nH]1)c1cc2cc(OCCN3CCOCC3)ccc2[nH]1 | 2500 nM | – |
| COc1ccc2[nH]c(C(=O)c3cc4ccccc4[nH]3)cc2c1 | 300 nM | – |
| O=C(Cc1cccs1)Oc1ccc2[nH]c(C(=O)c3cc4ccccc4[nH]3)cc2c1 | 800 nM | – |
| CN(C)CCOc1ccc2[nH]c(C(=O)c3cc4ccccc4[nH]3)cc2c1 | 800 nM | – |
| COc1cccc2cc(C(=O)c3cc4ccccc4[nH]3)[nH]c12 | > 30000 nM | – |
| COc1cc(C(=O)Oc2ccc3[nH]c(C(=O)c4cc5ccccc5[nH]4)cc3c2)cc(OC)c1OC | 4100 nM | – |
| Cc1ccc2[nH]c(C(=O)c3cc4ccccc4[nH]3)cc2c1 | 7500 nM | – |
| O=C(c1cc2ccccc2[nH]1)c1cc2cc(OC(=O)C3CC3)ccc2[nH]1 | 9100 nM | – |
| O=C(c1cc2ccccc2[nH]1)c1cc2cc(OCCCCI)ccc2[nH]1 | 5000 nM | – |
| O=C(c1cc2ccccc2[nH]1)c1cc2cc(OCCN3CCCCC3)ccc2[nH]1 | 800 nM | – |
| O=C(c1cc2ccccc2s1)c1cc2ccccc2s1 | > 30000 nM | – |
| CC(=O)Oc1ccc2[nH]c(C(=O)c3cc4ccccc4[nH]3)cc2c1 | 300 nM | IC50 [2]: 0.2 µM; IC50 [3]: > 30 µM; IC50 [4]: 4900 nM; IC50 [5]: 17 µM; IC50 [6]: 70 nM; IC50 [7]: > 100 µM; IC50 [8]: > 100 µM; IC50 [9]: 100 nM; IC50 [10]: 300 nM; IC50 [11]: > 30 µM |
| CCC(=O)Oc1ccc2[nH]c(C(=O)c3cc4ccccc4[nH]3)cc2c1 | 900 nM | – |
| O=C(c1cc2ccccc2[nH]1)c1cc2cc(O)ccc2[nH]1 | 200 nM | IC50 [2]: > 10 µM; IC50 [3]: > 30 µM; IC50 [4]: 200 nM; IC50 [5]: > 100 µM; IC50 [6]: 600 nM; IC50 [7]: > 30 µM; IC50 [9]: 1000 nM; IC50 [10]: 90 nM; IC50 [11]: > 30 µM |
| CN(C)CCCOc1ccc2[nH]c(C(=O)c3cc4ccccc4[nH]3)cc2c1 | 3200 nM | – |
| COc1ccc2cc(C(=O)c3cc4ccccc4[nH]3)[nH]c2c1 | 300 nM | – |
| CCOc1ccc2[nH]c(C(=O)c3cc4ccccc4[nH]3)cc2c1 | 2300 nM | – |
| O=C(c1cc2ccccc2[nH]1)c1cc2cc(OCCCCCI)ccc2[nH]1 | > 20000 nM | – |
| COCC(=O)Oc1ccc2[nH]c(C(=O)c3cc4ccccc4[nH]3)cc2c1 | 200 nM | IC50 [2]: > 10 µM; IC50 [3]: > 30 µM; IC50 [4]: 100 nM; IC50 [5]: 20.4 µM; IC50 [6]: 4200 nM; IC50 [7]: > 100 µM; IC50 [8]: > 100 µM; IC50 [9]: 300 nM; IC50 [10]: 20 nM; IC50 [11]: > 30 µM |
| COc1ccc2[nH]c(C(=O)c3cc4cc(OC)ccc4[nH]3)cc2c1 | 10000 nM | – |
| COc1ccc2[nH]c(C(=O)c3cc4ccccc4s3)cc2c1 | 1000 nM | – |

More lines, main results first:

| IC50 [1] | Structure (SMILES) | further results |
| --- | --- | --- |
| 10000 nM | O=C(c1cc2ccccc2[nH]1)c1cc2cc(OCc3ccccc3)ccc2[nH]1 | – |
| 800 nM | O=C(Oc1ccc2[nH]c(C(=O)c3cc4ccccc4[nH]3)cc2c1)c1ccccc1 | – |
| 2200 nM | CC(=O)Oc1ccccc1C(=O)Oc1ccc2[nH]c(C(=O)c3cc4ccccc4[nH]3)cc2c1 | – |
| 3200 nM | COc1ccc(C(=O)Oc2ccc3[nH]c(C(=O)c4cc5ccccc5[nH]4)cc3c2)cc1 | – |
| 3400 nM | O=C(/C=C/c1ccccc1)Oc1ccc2[nH]c(C(=O)c3cc4ccccc4[nH]3)cc2c1 | – |
| > 30000 nM | O=C(Oc1ccc2[nH]c(C(=O)c3cc4ccccc4[nH]3)cc2c1)c1cccc(Oc2ccccc2)c1 | – |
| > 30000 nM | O=C(c1cc2ccccc2[nH]1)c1cc2cc(OC(=O)C(c3ccccc3)c3ccccc3)ccc2[nH]1 | – |
| 900 nM | CC(=O)OC(C(=O)Oc1ccc2[nH]c(C(=O)c3cc4ccccc4[nH]3)cc2c1)c1ccccc1 (stereo not given) | – |
| > 30000 nM | O=C(c1cc2ccccc2[nH]1)c1cc2cc(OC(=O)c3ccccc3Oc3ccccc3)ccc2[nH]1 | – |
| 600 nM | O=C(c1cc2ccccc2[nH]1)c1cc2cc(OC(=O)c3ccco3)ccc2[nH]1 | – |
| 400 nM | O=C(Oc1ccc2[nH]c(C(=O)c3cc4ccccc4[nH]3)cc2c1)c1ccc2ccccc2n1 | – |
| 900 nM | O=C(Oc1ccc2[nH]c(C(=O)c3cc4ccccc4[nH]3)cc2c1)c1ccc([N+](=O)[O-])cc1 | – |
| > 30000 nM | O=C(c1cc2ccccc2[nH]1)c1cc2cc(OC(=O)c3ccccc3C(=O)c3ccccc3)ccc2[nH]1 | – |
| 1300 nM | CCOc1ccc(C(=O)Oc2ccc3[nH]c(C(=O)c4cc5ccccc5[nH]4)cc3c2)cc1 | – |
| 1000 nM | O=C(Oc1ccc2[nH]c(C(=O)c3cc4ccccc4[nH]3)cc2c1)c1cccnc1 | – |
| 1200 nM | O=C(CCc1ccccc1)Oc1ccc2[nH]c(C(=O)c3cc4ccccc4[nH]3)cc2c1 | – |
| > 30000 nM | CC(Oc1ccc2[nH]c(C(=O)c3cc4ccccc4[nH]3)cc2c1)c1ccccc1 (stereo not given) | – |
| 1700 nM | O=C(Oc1ccc2[nH]c(C(=O)c3cc4ccccc4[nH]3)cc2c1)c1ccc(-c2ccccc2)cc1 | – |
| 4600 nM | O=C(c1cc2ccccc2[nH]1)c1cc2cc(OC(=O)c3ccccc3Cl)ccc2[nH]1 | – |
